Experimental data: ChEMBL document CHEMBL4390675, “Dopamine D4 Receptor-Selective Compounds Reveal Structure-Activity Relationships that Engender Agonist Efficacy” (J Med Chem, 2019)
The source made the active and inactive calls. No cut-off for these calls is given here.

The compounds below were run against T1, D(2) dopamine receptor (Homo sapiens, UniProt P14416) (assay: Agonist activity at human D2L receptor expressed in CHOK1 cells assessed as inhibition of forskolin-induced cAMP accumulation measured after 30 mins by Eu-cAMP tracer based TR-FRET assay). Settings: not given.
T1 sequence (P14416 whole entry): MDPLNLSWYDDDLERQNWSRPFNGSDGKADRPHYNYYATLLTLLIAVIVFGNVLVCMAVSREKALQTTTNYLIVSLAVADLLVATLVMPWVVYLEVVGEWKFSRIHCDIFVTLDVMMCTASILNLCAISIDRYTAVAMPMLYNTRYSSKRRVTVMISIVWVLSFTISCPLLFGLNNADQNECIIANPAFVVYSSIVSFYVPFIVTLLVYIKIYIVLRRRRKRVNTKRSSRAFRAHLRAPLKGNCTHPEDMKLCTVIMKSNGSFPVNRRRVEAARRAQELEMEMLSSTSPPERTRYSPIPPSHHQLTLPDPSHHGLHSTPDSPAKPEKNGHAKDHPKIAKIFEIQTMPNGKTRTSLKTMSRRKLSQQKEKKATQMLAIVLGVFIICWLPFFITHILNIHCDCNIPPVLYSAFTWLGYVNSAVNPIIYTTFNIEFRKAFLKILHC
Type: cell-based
Procedure, shortened: (§1)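 LANCE Ultra TR-FRET cAMP assay in CHO-K1 cells stably expressing human D2R long isoform or D4R. Cells were plated in HBSS/5 mM HEPES/0.2 μM metabisulfite, then immediately given compound plus forskolin (10 μM final) for 30 min at room temperature. Eu-cAMP tracer and ULight-anti-cAMP were added for 2 h in the dark. Values are % of maximal dopamine signal, nonlinear regression of triplicate runs, n = 3–4.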
`Cc1cccc(NC(=O)CN2CCC(c3ccccn3)CC2)c1` was tested, and the EC50 was “Not Active”. `Cc1ccc(C2CCN(CC(=O)Nc3cccc(C)c3)CC2)cc1` was tested, and the EC50 was “Not Active”.

What follows are compounds tested against T1, D(2) dopamine receptor (assay: Antagonist activity at human D2L receptor expressed in CHOK1 cells assessed as suppression of dopamine-induced inhibition of forskolin-stimulated cAMP accumulation measured after 30 mins by Eu-cAMP tracer based TR-FRET assay relative to dopamine). Settings: 0.5 h.
Type: cell-based
In the case of `Cc1ccc(C2CCN(CC(=O)Nc3cccc(C)c3)CC2)cc1`, the “inhibition (INH)” value is reported as 100%.

These compounds were tested against T2, D(4) dopamine receptor (Homo sapiens, UniProt P21917) (assay: Antagonist activity at human D4 receptor expressed in CHOK1 cells assessed as suppression of dopamine-induced inhibition of forskolin-stimulated cAMP accumulation measured after 30 mins by Eu-cAMP tracer based TR-FRET assay). Settings: not given.
T2 sequence (P21917 whole entry): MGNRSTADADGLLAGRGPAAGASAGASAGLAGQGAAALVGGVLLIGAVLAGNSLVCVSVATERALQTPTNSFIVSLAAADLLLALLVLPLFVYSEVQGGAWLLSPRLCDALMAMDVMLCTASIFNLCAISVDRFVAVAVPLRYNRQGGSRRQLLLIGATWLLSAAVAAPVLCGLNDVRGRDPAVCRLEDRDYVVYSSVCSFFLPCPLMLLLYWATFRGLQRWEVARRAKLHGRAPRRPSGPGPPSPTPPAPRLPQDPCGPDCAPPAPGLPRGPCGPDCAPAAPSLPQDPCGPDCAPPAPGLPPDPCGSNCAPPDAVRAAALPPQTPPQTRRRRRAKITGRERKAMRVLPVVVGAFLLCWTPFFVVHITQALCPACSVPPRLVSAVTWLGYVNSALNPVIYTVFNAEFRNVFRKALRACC
Type: functional, cell-based
Compound `Cc1cccc(NC(=O)CN2CCC(c3ccccn3)CC2)c1` has an IC50 of 68.4 nM. With `Cc1ccc(C2CCN(CC(=O)Nc3cccc(C)c3)CC2)cc1` the IC50 was 3060 nM.

What follows are compounds tested against T3, D(4) dopamine receptor (Homo sapiens) (UniProt P21917) (assay: Agonist activity at human D4 receptor expressed in CHOK1 cells assessed as inhibition of forskolin-induced cAMP accumulation measured after 30 mins by Eu-cAMP tracer based TR-FRET assay relative to dopamine). Settings: not given.
T3 sequence (whole entry): T2 sequence (P21917 whole entry)
Type: functional, cell-based
Procedure, shortened: as §1
Compound `Cc1cccc(NC(=O)CN2CCC(c3ccccn3)CC2)c1` has an Emax of 61.9%.

The compounds below were run against T2, D(4) dopamine receptor (assay: Agonist activity at human D4 receptor expressed in CHOK1 cells assessed as inhibition of forskolin-induced cAMP accumulation measured after 30 mins by Eu-cAMP tracer based TR-FRET assay). Settings: not given.
Type: functional, cell-based
Procedure, shortened: as §1
In the case of `Cc1ccc(C2CCN(CC(=O)Nc3cccc(C)c3)CC2)cc1`, the EC50 is reported as “Not Active”.

Same assay, conditions: read-out: EC50
`Cc1cccc(NC(=O)CN2CCC(c3ccccn3)CC2)c1` was tested, and the EC50 was 2.7 nM.

Each compound was assayed against T4, D(3) dopamine receptor (Homo sapiens, UniProt P35462) (assay: Displacement of [3H]N-methylspiperone from human D3 receptor expressed in HEK293 cell membranes measured after 60 mins by scintillation counting method). Settings: not given.
T4 sequence (P35462 whole entry): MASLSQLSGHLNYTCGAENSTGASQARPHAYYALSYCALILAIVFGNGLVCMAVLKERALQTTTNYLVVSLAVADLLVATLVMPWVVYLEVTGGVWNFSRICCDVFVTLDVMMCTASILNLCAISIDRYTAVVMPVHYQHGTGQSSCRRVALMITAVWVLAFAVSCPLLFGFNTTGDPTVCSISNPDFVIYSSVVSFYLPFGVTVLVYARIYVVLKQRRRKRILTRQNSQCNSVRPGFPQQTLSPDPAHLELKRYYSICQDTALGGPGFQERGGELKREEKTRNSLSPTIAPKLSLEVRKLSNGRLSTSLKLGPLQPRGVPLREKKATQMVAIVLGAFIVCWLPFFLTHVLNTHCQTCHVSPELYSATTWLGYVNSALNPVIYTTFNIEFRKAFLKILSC
Procedure, shortened: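 HEK293 cells stably expressing human D3R; membranes in EBSS buffer pH 7.4, stored at −80 °C. 20 μg protein/well with 0.4 nM [3H]N-methylspiperone (final), half-log dilutions in 30% DMSO, in triplicate. 60 min at room temperature, then GF/B filtration. Nonspecific binding with 10 μM (+)-butaclamol.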
`Cc1cccc(NC(=O)CN2CCC(c3ccccn3)CC2)c1` was tested, and the Ki was 1680 nM. Work on `Cc1ccc(C2CCN(CC(=O)Nc3cccc(C)c3)CC2)cc1` yielded a Ki of 3680 nM.

These compounds were tested against T2, D(4) dopamine receptor (assay: Displacement of [3H]N-methylspiperone from human D4.4 receptor expressed in HEK293 cell membranes measured after 60 mins by scintillation counting method). Settings: not given.
Procedure, shortened: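 Frozen HEK293 membranes stably expressing human D4.4R (30 μg/well) in EBSS-bicarbonate buffer, pH 7.4, were incubated with 0.4 nM [3H]N-methylspiperone and half-log compound dilutions (30% DMSO vehicle) for 60 min at room temperature. Nonspecific binding was defined by 10 μM (+)-butaclamol. Samples were filtered on GF/B filters and counted by scintillation.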
`Cc1cccc(NC(=O)CN2CCC(c3ccccn3)CC2)c1` showed a Ki of 54.2 nM. In the case of `Cc1ccc(C2CCN(CC(=O)Nc3cccc(C)c3)CC2)cc1`, the Ki is reported as 110 nM.

The compounds below were run against T2, D(4) dopamine receptor (assay: Displacement of [3H](R)-(+)-7-OH-DPAT from human D4.4 receptor expressed in HEK293 cell membranes measured after 90 mins by scintillation counting method). Settings: not given.
Procedure, shortened: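 HEK293 cells stably expressing human D4.4R; membranes used fresh in 50 mM Tris, 10 mM MgCl2, 1 mM EDTA, pH 7.4. 60 μg protein/well with 3 nM [3H]-(R)-(+)-7-OH-DPAT (final), half-log dilutions in 30% DMSO, in triplicate. 90 min at room temperature, then GF/B filtration. Nonspecific binding with 10 μM (+)-butaclamol.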
For `Cc1cccc(NC(=O)CN2CCC(c3ccccn3)CC2)c1`, the Ki was 3.95 nM.

What follows are compounds tested against T4, D(3) dopamine receptor (assay: Antagonist activity at human D3 receptor expressed in CHOK1 cells assessed as inhibition of dopamine-induced beta-arrestin recruitment measured after 90 mins by luminescence assay). Settings: not given.
Type: cell-based
Procedure, shortened: (§2)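 Antagonist-mode PathHunter β-arrestin assay in CHO-K1 cells stably expressing human D2R long isoform or D3R, seeded overnight. Compound dilutions in PBS with 0.2 μM metabisulfite were co-incubated with an EC80 dopamine concentration for 90 min at 37 °C. Detection reagent was added for 45–60 min at room temperature, then luminescence was read. Values are % of dopamine EC80 response, from nonlinear regression of triplicate runs, n = 3–4.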
In the case of `Cc1ccc(C2CCN(CC(=O)Nc3cccc(C)c3)CC2)cc1`, the IC50 is reported as “Not Active”.

Same assay, conditions: read-out: IC50
Compound `Cc1cccc(NC(=O)CN2CCC(c3ccccn3)CC2)c1` has an IC50 of over 100000 nM.

These compounds were tested against T4, D(3) dopamine receptor (assay: Displacement of [3H](R)-(+)-7-OH-DPAT from human D3 receptor expressed in HEK293 cell membranes measured after 90 mins by scintillation counting method). Settings: not given.
Procedure, shortened: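 Fresh HEK293 hD3R membranes (40 μg/well) in 50 mM Tris, 10 mM MgCl2, 1 mM EDTA, pH 7.4 were incubated with 0.5 nM [3H]-(R)-(+)-7-OH-DPAT and half-log compound dilutions in 30% DMSO for 90 min at room temperature. Nonspecific binding was defined with 10 μM (+)-butaclamol. Samples were filtered on PEI-soaked GF/B filters and counted by scintillation.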
For `Cc1cccc(NC(=O)CN2CCC(c3ccccn3)CC2)c1`, the Ki was 167 nM.

These compounds were tested against T2, D(4) dopamine receptor (assay: Agonist activity at human D4 receptor expressed in CHOK1 cells assessed as induction of beta-arrestin recruitment measured after 90 mins by luminescence assay). Settings: not given.
Type: cell-based
Procedure, shortened: (§3)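 PathHunter enzyme-complementation assay in CHO-K1 cells stably expressing human D2R long isoform, D3R or D4R, seeded overnight in Ham's F12/10% FBS. Compounds were diluted in PBS with 0.2 μM sodium metabisulfite and applied at multiple concentrations for 90 min at 37 °C. Detection reagent was added for 45–60 min at room temperature, then luminescence was read. Values are % of maximal dopamine response, from nonlinear regression of triplicate runs, mean ± SEM, n = 3–4.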
In the case of `Cc1ccc(C2CCN(CC(=O)Nc3cccc(C)c3)CC2)cc1`, the EC50 is reported as “Not Active”.

Same assay, conditions: read-out: EC50
`Cc1cccc(NC(=O)CN2CCC(c3ccccn3)CC2)c1` gave an EC50 of 473 nM.

What follows are compounds tested against D(1B) dopamine receptor (Homo sapiens) (UniProt P21918) (assay: Agonist activity at D5 receptor (unknown origin) stably expressed in CHOK1 cells assessed as induction of beta-arrestin recruitment measured after 90 mins by luminescence assay). Settings: not given.
Chain of D(1B) dopamine receptor (Homo sapiens) (P21918 whole entry): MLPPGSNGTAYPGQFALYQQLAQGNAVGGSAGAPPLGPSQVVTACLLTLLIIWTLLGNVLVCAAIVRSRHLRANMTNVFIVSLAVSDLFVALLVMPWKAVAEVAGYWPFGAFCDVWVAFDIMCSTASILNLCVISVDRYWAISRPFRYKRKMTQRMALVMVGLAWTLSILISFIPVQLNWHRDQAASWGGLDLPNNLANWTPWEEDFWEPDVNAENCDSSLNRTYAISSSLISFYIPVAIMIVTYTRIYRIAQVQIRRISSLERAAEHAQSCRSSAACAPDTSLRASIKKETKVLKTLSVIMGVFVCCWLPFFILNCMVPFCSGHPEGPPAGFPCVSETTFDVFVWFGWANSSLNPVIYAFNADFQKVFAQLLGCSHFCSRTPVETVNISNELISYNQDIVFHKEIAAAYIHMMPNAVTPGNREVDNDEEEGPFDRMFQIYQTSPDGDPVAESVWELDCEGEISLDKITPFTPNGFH
Type: cell-based
For `Cc1cccc(NC(=O)CN2CCC(c3ccccn3)CC2)c1`, the Activity was “inactive”.

The compounds below were run against T1, D(2) dopamine receptor (assay: Antagonist activity at human D2L receptor expressed in CHOK1 cells assessed as inhibition of dopamine-induced beta-arrestin recruitment measured after 90 mins by luminescence assay relative to control). Settings: not given.
Type: cell-based
Procedure, shortened: as §2
With `Cc1cccc(NC(=O)CN2CCC(c3ccccn3)CC2)c1` the INH was 94.8%. Compound `Cc1ccc(C2CCN(CC(=O)Nc3cccc(C)c3)CC2)cc1` has an INH of 100%.

The compounds below were run against D(1A) dopamine receptor (Homo sapiens) (UniProt P21728) (assay: Antagonist activity at D1 receptor (unknown origin) stably expressed in CHOK1 cells assessed as inhibition of dopamine-induced beta-arrestin recruitment measured after 90 mins by luminescence assay). Settings: not given.
Chain of D(1A) dopamine receptor (Homo sapiens) (P21728 whole entry): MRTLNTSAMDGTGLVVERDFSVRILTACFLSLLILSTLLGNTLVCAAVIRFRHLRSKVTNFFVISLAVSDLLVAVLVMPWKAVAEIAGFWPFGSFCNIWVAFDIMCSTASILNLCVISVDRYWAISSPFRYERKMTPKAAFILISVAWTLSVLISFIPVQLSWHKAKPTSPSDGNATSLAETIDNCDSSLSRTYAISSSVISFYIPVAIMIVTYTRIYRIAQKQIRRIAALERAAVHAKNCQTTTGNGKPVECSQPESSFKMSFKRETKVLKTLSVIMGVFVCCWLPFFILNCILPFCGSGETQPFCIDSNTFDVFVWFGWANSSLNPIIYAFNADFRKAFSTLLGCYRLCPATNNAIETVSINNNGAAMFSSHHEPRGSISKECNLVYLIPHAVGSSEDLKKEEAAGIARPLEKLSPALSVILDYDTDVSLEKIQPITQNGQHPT
Type: cell-based
With `Cc1cccc(NC(=O)CN2CCC(c3ccccn3)CC2)c1` the inhibition was “inactive”.

The compounds below were run against T3, D(4) dopamine receptor (Homo sapiens) (assay: Antagonist activity at human D4 receptor expressed in CHOK1 cells assessed as inhibition of dopamine-induced beta-arrestin recruitment measured after 90 mins by luminescence assay relative to control). Settings: not given.
Type: cell-based
Design: concentration or dose not given beside the values
For `Cc1cccc(NC(=O)CN2CCC(c3ccccn3)CC2)c1`, the inhibition was 81.7%.

Each compound was assayed against D(1B) dopamine receptor (Homo sapiens) (UniProt P21918) (assay: Antagonist activity at D5 receptor (unknown origin) stably expressed in CHOK1 cells assessed as inhibition of dopamine-induced beta-arrestin recruitment measured after 90 mins by luminescence assay). Settings: not given.
Type: cell-based
In the case of `Cc1cccc(NC(=O)CN2CCC(c3ccccn3)CC2)c1`, the inhibition is reported as “inactive”.

What follows are compounds tested against T3, D(4) dopamine receptor (Homo sapiens) (assay: Antagonist activity at human D4 receptor expressed in CHOK1 cells assessed as suppression of dopamine-induced inhibition of forskolin-stimulated cAMP accumulation measured after 30 mins by Eu-cAMP tracer based TR-FRET assay relative to dopamine). Settings: not given.
Type: functional, cell-based
Design: concentration or dose not given beside the values
`Cc1cccc(NC(=O)CN2CCC(c3ccccn3)CC2)c1` showed an inhibition of 53.8%.

These compounds were tested against T3, D(4) dopamine receptor (Homo sapiens) (assay: Agonist activity at human D4 receptor expressed in CHOK1 cells assessed as induction of beta-arrestin recruitment measured after 90 mins by luminescence assay relative to control). Settings: not given.
Type: cell-based
Procedure, shortened: as §3
`Cc1cccc(NC(=O)CN2CCC(c3ccccn3)CC2)c1` showed an Emax of 22.5%.

The compounds below were run against T1, D(2) dopamine receptor (assay: Agonist activity at human D2L receptor expressed in CHOK1 cells assessed as induction of beta-arrestin recruitment measured after 90 mins by luminescence assay). Settings: not given.
Type: cell-based
Procedure, shortened: as §3
`Cc1cccc(NC(=O)CN2CCC(c3ccccn3)CC2)c1` was tested, and the EC50 was “Not Active”. With `Cc1ccc(C2CCN(CC(=O)Nc3cccc(C)c3)CC2)cc1` the EC50 was “Not Active”.

The compounds below were run against T2, D(4) dopamine receptor (assay: Antagonist activity at human D4 receptor expressed in CHOK1 cells assessed as inhibition of dopamine-induced beta-arrestin recruitment measured after 90 mins by luminescence assay). Settings: read-out: IC50.
Type: cell-based
`Cc1cccc(NC(=O)CN2CCC(c3ccccn3)CC2)c1` gave an IC50 of 191 nM. `Cc1ccc(C2CCN(CC(=O)Nc3cccc(C)c3)CC2)cc1` was tested, and the IC50 was 7350 nM.

The compounds below were run against D(1A) dopamine receptor (Homo sapiens) (UniProt P21728) (assay: Agonist activity at D1 receptor (unknown origin) stably expressed in CHOK1 cells assessed as induction of beta-arrestin recruitment measured after 90 mins by luminescence assay). Settings: not given.
Type: cell-based
For `Cc1cccc(NC(=O)CN2CCC(c3ccccn3)CC2)c1`, the Activity was “inactive”.

What follows are compounds tested against T4, D(3) dopamine receptor (assay: Agonist activity at human D3 receptor expressed in CHOK1 cells assessed as induction of beta-arrestin recruitment measured after 90 mins by luminescence assay). Settings: not given.
Type: cell-based
Procedure, shortened: as §3
With `Cc1ccc(C2CCN(CC(=O)Nc3cccc(C)c3)CC2)cc1` the EC50 was “Not Active”.

Same assay, conditions: read-out: EC50
Compound `Cc1cccc(NC(=O)CN2CCC(c3ccccn3)CC2)c1` has an EC50 of over 100000 nM.
